Data on 29 molecules can be found in ChEMBL document CHEMBL3232768, “Structure-activity relationships of β-hydroxyphosphonate nucleoside analogues as cytosolic 5'-nucleotidase II potential inhibitors: synthesis, in vitro evaluation and molecular modeling studies” (Eur J Med Chem, 2014).

Assay [1] in a line: Competitive inhibition of recombinant C-terminal His-tagged cN2 N-terminal 30 amino acid deletion mutant (unknown origin) expressed in Escherichia coli BL21 using IMP as substrate by double reciprocal plot analysis. On the set-up: species or system Homo sapiens. Put shortly: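 Kinetic assay with His-Trap and Superdex 75-purified enzyme at 0.1. Buffer was 50 mM imidazole pH 6.5, 500 mM NaCl, 10 mM MgCl₂, 1 mM DTT, with enzyme and substrate freshly prepared in it. Rate constants were measured at IMP from 200 to 3 mM to derive Ki. It was also used for compounds that react with the malachite green colorant.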

The species entered for assay [2] is Homo sapiens. In words: Inhibition of recombinant C-terminal His-tagged cN2 N-terminal 30 amino acid deletion mutant (unknown origin) expressed in Escherichia coli BL21 using IMP as substrate at 1 mM after 5 mins by green malachite phosphate assay. Put shortly:
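Enzyme was purified from E. coli BL21 carrying pET24b by His-Trap affinity and then Superdex 75 gel filtration. Final enzyme was 0.1 in 50 mM imidazole pH 6.5, 500 mM NaCl, 10 mM MgCl₂, 1 mM DTT on ice. The reaction was started with 50 IMP plus equimolar Mg²⁺ and run 5 min at 37 °C. Malachite green reagent stopped it; released phosphate was read above 630 nm against a phosphate calibration curve.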

Broadly, the Ki is the equilibrium dissociation constant of an inhibitor or competing ligand from its target. As a reminder, the inhibition is the relative decrease from the control value, in per cent.

Bounds are passed on as bounds.

`O=c1[nH]c(=O)n([C@@H]2O[C@H]([C@H](O)CP(=O)(O)O)[C@@H](O)[C@H]2O)cc1C#Cc1ccccc1`: the Ki in assay [1] is 2.18 mM.

Regarding `Nc1nc(=O)n([C@@H]2O[C@H]([C@H](O)CP(=O)(O)O)[C@@H](O)[C@H]2O)cc1/C=C/c1ccccc1`, in assay [1], the Ki amounted to 1.14 mM.

Turning to `CCOP(=O)(C[C@@H](O)[C@H](CO)O[C@H](CO)n1ccc(N)nc1=O)OCC`, the inhibition in assay [2] was found to be 21%.

For the molecule `O=c1ccn([C@@H]2O[C@H]([C@H](O)CP(=O)(O)O)[C@@H](O)[C@@H]2O)c(=O)[nH]1`, in assay [2], the inhibition came to 25%. Moreover, the Ki in assay [1] is over 100 mM.

Turning to `CCCCC#Cc1cn([C@@H]2O[C@H]([C@H](O)CP(=O)(O)O)[C@@H](O)[C@H]2O)c(=O)nc1N`, the inhibition in assay [2] came out at 40%.

For the molecule `CCOP(=O)(C[C@@H](O)[C@H]1O[C@@H](n2ccc(N)nc2=O)[C@H](O)[C@@H]1O)OCC`, the inhibition in assay [2] worked out at 18%.

With `O=c1[nH]c(=O)n([C@@H]2O[C@H]([C@H](O)CP(=O)(O)O)[C@@H](O)[C@H]2O)cc1/C=C/c1ccccc1`, in assay [1], the Ki stood at 3.36 mM.

For the molecule `O=c1[nH]c(=O)n([C@@H]2O[C@H]([C@H](O)CP(=O)(O)O)[C@@H](O)[C@H]2O)cc1-c1ccccc1`, the inhibition in assay [2] was found to be 24%.

Regarding `CCOP(=O)(C[C@@H](O)[C@H]1O[C@@H](n2ccc(=O)[nH]c2=O)[C@H](O)[C@@H]1O)OCC`, the inhibition in assay [2] came out at 11%.

On to `Nc1ccn([C@@H]2O[C@H]([C@H](O)CP(=O)(O)O)[C@H](O)[C@@H]2O)c(=O)n1`, for which, in assay [2], the inhibition turned out to be 35%. In assay [1], the Ki stood at 11.1 mM.

In the case of `Nc1nc(=O)n([C@@H]2O[C@H]([C@H](O)CP(=O)(O)O)[C@@H](O)[C@H]2O)cc1C#Cc1ccccc1`, the Ki in assay [1] amounted to 8.85 mM.

Turning to `O=c1ccn([C@@H]2O[C@H]([C@H](O)CP(=O)(O)O)[C@H](O)[C@H]2O)c(=O)[nH]1`, the inhibition in assay [2] came to 25%.

On to `CCCCC#Cc1cn([C@@H]2O[C@H]([C@H](O)CP(=O)(O)O)[C@@H](O)[C@H]2O)c(=O)[nH]c1=O`, for which the inhibition in assay [2] was found to be 45%.

With `Nc1nc(=O)n([C@@H]2O[C@H]([C@H](O)CP(=O)(O)O)[C@@H](O)[C@H]2O)cc1-c1ccccc1`, the inhibition in assay [2] amounted to 60%. Moreover, in assay [1], the Ki is 2.01 mM.

Turning to `CC(C)(C)C#Cc1cn([C@@H]2O[C@H]([C@H](O)CP(=O)(O)O)[C@@H](O)[C@H]2O)c(=O)[nH]c1=O`, the Ki in assay [1] was 5.94 mM.

For `O=c1ccn([C@@H]2O[C@H]([C@H](O)CP(=O)(O)O)[C@@H](O)[C@H]2O)c(=O)[nH]1`, the inhibition in assay [2] amounted to 72%. Moreover, the Ki in assay [1] came to 2.08 mM.

On to `CC(C)(C)C#Cc1cn([C@@H]2O[C@H]([C@H](O)CP(=O)(O)O)[C@@H](O)[C@H]2O)c(=O)nc1N`, for which, in assay [2], the inhibition was 46%. For the same molecule, in assay [1], the Ki was determined as 7.33 mM.

As for `Nc1ccn([C@@H]2O[C@H]([C@H](O)CP(=O)(O)O)[C@H](O)[C@H]2O)c(=O)n1`, the inhibition in assay [2] turned out to be 48%. For the same molecule, the inhibition constant Ki in assay [1] is 8.9 mM.

For the molecule `O=c1ccn([C@@H]2O[C@H]([C@H](O)CP(=O)(O)O)[C@H](O)[C@@H]2O)c(=O)[nH]1`, the inhibition in assay [2] was 25%. The Ki in assay [1] was over 50 mM.

In the case of `Nc1ccn([C@@H]2O[C@H]([C@H](O)CP(=O)(O)O)[C@@H](O)[C@@H]2O)c(=O)n1`, the inhibition in assay [2] amounted to 80%. In addition, the Ki in assay [1] amounted to 0.978 mM.

As to `Nc1ccn([C@@H]2O[C@H]([C@@H](O)CP(=O)(O)O)[C@@H](O)[C@H]2O)c(=O)n1`, the inhibition in assay [2] was 42%.

`Nc1ccn([C@@H](CO)O[C@@H](CO)[C@H](O)CP(=O)(O)O)c(=O)n1`: the inhibition in assay [2] is 45%. The Ki in assay [1] worked out at 4.06 mM.

As to `CCOP(=O)(C[C@@H](O)[C@H]1O[C@@H](n2ccc(N)nc2=O)[C@@H](O)[C@@H]1O)OCC`, the inhibition in assay [2] was determined as 20%.

In the case of `CCOP(=O)(C[C@@H](O)[C@H](CO)O[C@H](CO)n1ccc(=O)[nH]c1=O)OCC`, the inhibition in assay [2] is 10%.

As to `Nc1ccn([C@@H]2O[C@H]([C@H](O)CP(=O)(O)O)[C@@H](O)[C@H]2O)c(=O)n1`, in assay [2], the inhibition came out at 85%. The Ki in assay [1] is 1.74 mM.

As for `O=c1ccn([C@@H](CO)O[C@@H](CO)[C@H](O)CP(=O)(O)O)c(=O)[nH]1`, in assay [2], the inhibition amounted to 20%.

In the case of `CCOP(=O)(C[C@@H](O)[C@H]1O[C@@H](n2ccc(=O)[nH]c2=O)[C@@H](O)[C@@H]1O)OCC`, the inhibition in assay [2] turned out to be 2%.

Consider `CCOP(=O)(C[C@@H](O)[C@H]1O[C@@H](n2ccc(=O)[nH]c2=O)[C@H](O)[C@H]1O)OCC`, for which the inhibition in assay [2] stood at 26%.

For the molecule `O=c1ccn([C@@H]2O[C@H]([C@@H](O)CP(=O)(O)O)[C@@H](O)[C@H]2O)c(=O)[nH]1`, the inhibition in assay [2] is 43%.
